Results: ChEMBL document CHEMBL3792280, “Design and synthesis of novel quinoxaline derivatives as potential candidates for treatment of multidrug-resistant and latent tuberculosis” (Bioorg Med Chem Lett, 2016)
Values after ≈ are worked out from the molar mass of the structure shown.

Assays:
[1] = test system: J774; assay: Cytotoxicity against mouse J774 cells assessed as cell viability at 10 times MIC by MTT assay relative to control; type: cell-based
[2] = test system: Mycobacterium tuberculosis; assay: Antimicrobial activity against Mycobacterium tuberculosis H37Rv ATCC 27294 infected in mouse J774 cells assessed as log reduction in bacterial burden at 10 times lower MIC measured 7 days postinfection relative to control; type: functional
Outline: (§1)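 Macrophages infected with H37Rv and treated at three concentrations 10-fold apart, chosen from the primary-screen H37Rv data. The middle concentration brackets the reported MIC, with the others ten-fold below and ten-fold above it. Read-out is log-reduction of intracellular bacterial burden.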

[3] = test system: Mycobacterium tuberculosis; assay: Antimicrobial activity against Mycobacterium tuberculosis H37Rv SRI 1345 assessed as growth inhibition at MIC after 7 days; type: functional
Outline: (§2)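 MIC in µg/mL, retested on susceptible H37Rv (SRI 1345) in the same panel as single-drug-resistant strains: isoniazid-, rifampin- and ofloxacin-resistant. Percent inhibition recorded at the MIC concentration. Ratio taken as MIC H37Rv / MIC resistant strain.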

[4] = test system: Mycobacterium tuberculosis; assay: Antimicrobial activity against non-replicating Mycobacterium tuberculosis H37Rv SRI 1345 assessed as inhibition of visual growth incubated for 7 days under anaerobic condition by low oxygen recovery assay; type: functional; conditions: H37Rv SRI 1345, 168 h
[5] = test system: Mycobacterium tuberculosis; assay: Antimicrobial activity against Mycobacterium tuberculosis H37Rv ATCC 27294 infected in mouse J774 cells assessed as log reduction in bacterial burden at MIC measured 7 days postinfection relative to control; type: functional; outline: as §1
[6] = test system: Mycobacterium tuberculosis; assay: Antimicrobial activity against Mycobacterium tuberculosis H37Rv ATCC 27294 infected in mouse J774 cells assessed as log reduction in bacterial burden at 10 times MIC measured 7 days postinfection relative to control; type: functional; outline: as §1
[7] = test system: Mycobacterium tuberculosis; assay: Antimicrobial activity against Mycobacterium tuberculosis H37Rv ATCC 27294 infected in mouse J774 cells assessed as growth inhibition at 10 times lower MIC measured 7 days postinfection; type: functional; outline: as §1
[8] = test system: J774; assay: Cytotoxicity against mouse J774 cells assessed as cell viability at 10 times lower MIC by MTT assay relative to control; type: cell-based
[9] = test system: Mycobacterium tuberculosis; assay: Antimicrobial activity against Mycobacterium tuberculosis H37Rv ATCC 27294 incubated for 7 days by BacTiter-Glo cell viability assay; type: functional, organism-based; conditions: for MIC: H37Rv ATCC 27294, 168 h; for IC50 / IC90: H37Rv ATCC 27294, BacTiter-Glo, 168 h
[10] = test system: Mycobacterium tuberculosis; assay: Antimicrobial activity against Mycobacterium tuberculosis H37Rv ATCC 27294 infected in mouse J774 cells assessed as log reduction in bacterial burden at 10 times lower MIC measured 7 days postinfection relative to rifampicin; type: functional; outline: as §1
[11] = test system: Mycobacterium tuberculosis; assay: Antimicrobial activity against Mycobacterium tuberculosis H37Rv SRI 1345 after 7 days; type: functional; conditions: H37Rv SRI 1345, 168 h; outline: as §2
[12] = test system: J774; assay: Cytotoxicity against mouse J774 cells assessed as cell viability at MIC by MTT assay relative to control; type: cell-based
[13] = test system: Mycobacterium tuberculosis; assay: Antimicrobial activity against Mycobacterium tuberculosis H37Rv SRI 1345 assessed as inhibition of visual growth after 18 to 24 hrs; type: functional; conditions: read-out: MBC99.9
[14] = test system: Mycobacterium tuberculosis; assay: Ratio of MBC for Mycobacterium tuberculosis H37Rv SRI 1345 to MIC for Mycobacterium tuberculosis H37Rv SRI 1345; type: functional
Outline: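 MBC read from colony-forming unit counts; ratio computed as MBC / MIC against H37Rv.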

| SMILES | MIC [9] [µM] | IC50 [9] [µM] | IC90 [9] [µM] | other results |
| --- | --- | --- | --- | --- |
| O=C(c1ccco1)c1c(C(F)(F)F)[n+]([O-])c2cc(Cl)c(N3CCOCC3)cc2[n+]1[O-] | 3.1 (≈ 1.38 µg/mL) | 1.2 | 2.1 | Activity [1]: 37%; log reduction in bacterial burden [2]: 1.68; growth inhibition (GI) [3]: 61%; MIC [4]: 0.25 µg/mL (≈ 0.563 µM); log reduction in bacterial burden [5]: 1.57; log reduction in bacterial burden [6]: 2.67; growth inhibition (GI) [7]: >90%; Activity [8]: 88%; Log reduction in bacterial burden relative to rifampicin [10]: 3; MIC [11]: 2 µg/mL (≈ 4.51 µM) |
| CC(=O)c1c(C(F)(F)F)nc2cc(F)c(N3CCSCC3)cc2[n+]1[O-] | 3.1 (≈ 1.16 µg/mL) | 1.3 | 1.8 | Activity [1]: 26%; log reduction in bacterial burden [2]: 2.17; growth inhibition (GI) [3]: 51%; MIC [4]: > 12 µg/mL; log reduction in bacterial burden [5]: 1.66; log reduction in bacterial burden [6]: 1.76; growth inhibition (GI) [7]: >99%; Activity [12]: 81%; Activity [8]: 70%; Log reduction in bacterial burden relative to rifampicin [10]: 3; MIC [11]: 0.75 µg/mL (≈ 2 µM) |
| Cc1ccc2c(c1)[n+]([O-])c(C(=O)/C=C/c1ccc([N+](=O)[O-])s1)c(C)[n+]2[O-] |  | > 100 | > 100 |  |
| Cc1c(C(=O)/C=C/c2ccc([N+](=O)[O-])s2)[n+]([O-])c2cc(Cl)ccc2[n+]1[O-] | 25 (≈ 9.79 µg/mL) | 7.3 | 13 |  |
| CC(C)C(=O)c1c(C(F)(F)F)nc2cc(N3CCOCC3)c(N3CCOCC3)cc2[n+]1[O-] | 25 (≈ 11.4 µg/mL) | 8.3 | 17.9 |  |
| Cc1ccc2c(c1)[n+]([O-])c(C(=O)/C=C/c1ccccc1)c(C)[n+]2[O-] | 25 (≈ 8.01 µg/mL) | 7.2 | 14.7 |  |
| Cc1c(C(=O)/C=C/c2ccc([N+](=O)[O-])o2)[n+]([O-])c2cc(Cl)ccc2[n+]1[O-] | 25 (≈ 9.39 µg/mL) | 13.5 | 20.8 |  |
| Cc1c(C(=O)/C=C/c2ccc([N+](=O)[O-])o2)[n+]([O-])c2ccccc2[n+]1[O-] | 25 (≈ 8.53 µg/mL) | 17.3 | 24.6 |  |
| Cc1c(C(=O)/C=C/c2ccccc2)[n+]([O-])c2ccccc2[n+]1[O-] | 12.5 (≈ 3.83 µg/mL) | 5.8 | 11.5 |  |
| NCC[C@H](O)C(=O)N[C@@H]1C[C@H](N)[C@@H](O[C@H]2O[C@H](CN)[C@@H](O)[C@H](O)[C@H]2O)[C@H](O)[C@H]1O[C@H]1O[C@H](CO)[C@@H](O)[C@H](N)[C@H]1O [AMIKACIN] | 0.2 (≈ 0.117 µg/mL) | 0.102 | 0.141 |  |
| N[C@@H]1CONC1=O [CYCLOSERINE] | 50 (≈ 5.1 µg/mL) | 20.8 | 33.1 |  |
| CC[C@@H](CO)NCCN[C@@H](CC)CO [ETHAMBUTOL] | 6.2 (≈ 1.27 µg/mL) | 1.2 | 1.8 |  |
| NNC(=O)c1ccncc1 [ISONIAZID] | 0.3 (≈ 0.0411 µg/mL) | 0.1 | 0.2 |  |
| CCc1nc(N)nc(N)c1-c1ccc(Cl)cc1 [PYRIMETHAMINE] | 50 (≈ 12.4 µg/mL) | 23.6 | 36 |  |
| CO[C@H]1/C=C/O[C@@]2(C)Oc3c(C)c(O)c4c(O)c(c(/C=N/N5CCN(C)CC5)c(O)c4c3C2=O)NC(=O)/C(C)=C\C=C\[C@H](C)[C@H](O)[C@@H](C)[C@@H](O)[C@@H](C)[C@H](OC(C)=O)[C@@H]1C [RIFAMPIN] | 0.04 (≈ 0.0329 µg/mL) | 0.02 | 0.03 | Activity [1]: 80%; MBC [13]: 0.78 µg/mL (≈ 0.948 µM); log reduction in bacterial burden [2]: 0.48; growth inhibition (GI) [3]: 55%; MIC [4]: 0.39 µg/mL (≈ 0.474 µM); log reduction in bacterial burden [5]: 1.73; Ratio [14]: 15.6; log reduction in bacterial burden [6]: 2.68; Activity [12]: 87%; Activity [8]: 93%; MIC [11]: 0.05 µg/mL (≈ 0.0608 µM) |
